Consider three molecules from ChEMBL document CHEMBL1777776, “Identification of 2-mercaptohexanoic acids as dual inhibitors of 5-lipoxygenase and microsomal prostaglandin E₂ synthase-1” (Bioorg Med Chem, 2011).

For data set [1], the target named is T1, Polyunsaturated fatty acid 5-lipoxygenase (Homo sapiens, UniProt P09917).
T1 sequence (P09917 whole entry): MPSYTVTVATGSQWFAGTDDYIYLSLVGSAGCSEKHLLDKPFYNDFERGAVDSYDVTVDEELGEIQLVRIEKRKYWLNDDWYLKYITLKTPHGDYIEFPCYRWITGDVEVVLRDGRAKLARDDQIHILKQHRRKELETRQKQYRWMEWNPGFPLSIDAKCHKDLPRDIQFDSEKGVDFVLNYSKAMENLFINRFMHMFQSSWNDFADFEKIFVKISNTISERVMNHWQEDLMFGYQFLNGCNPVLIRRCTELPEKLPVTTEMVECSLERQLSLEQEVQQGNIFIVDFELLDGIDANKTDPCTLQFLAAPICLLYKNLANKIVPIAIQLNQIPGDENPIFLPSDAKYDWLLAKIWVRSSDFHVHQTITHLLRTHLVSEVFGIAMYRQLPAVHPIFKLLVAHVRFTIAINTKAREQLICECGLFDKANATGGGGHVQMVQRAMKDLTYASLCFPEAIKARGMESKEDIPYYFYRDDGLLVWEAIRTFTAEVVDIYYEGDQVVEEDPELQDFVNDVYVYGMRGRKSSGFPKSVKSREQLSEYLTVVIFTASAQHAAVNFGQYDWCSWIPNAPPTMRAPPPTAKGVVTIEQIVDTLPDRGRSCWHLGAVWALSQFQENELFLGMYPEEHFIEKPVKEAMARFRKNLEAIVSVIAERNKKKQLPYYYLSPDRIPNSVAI
Nature of the data set: Inhibition of human recombinant 5-lipoxygenase expressed in Escherichia coli BL21 assessed as enzyme product formation using arachidonic acid as substrate after 10 mins by RP-HPLC analysis. Put shortly: (§1)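 Human 5-LO expressed in E. coli BL21 (pT3-5LO), affinity-purified and used at once. 0.5 µg enzyme in 1 ml PBS/EDTA with 1 mM ATP preincubated with compound 5–10 min at 4 °C, then warmed 30 s at 37 °C. Reaction started with 2 mM CaCl₂ and AA (routinely 20 µM), with or without 1 µM 13(S)-HpODE. Run 10 min at 37 °C, stopped with ice-cold methanol, products analysed by HPLC. Washout: 10-fold dilution (10 to 1 µM).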

Data set [2] deals with T1, Polyunsaturated fatty acid 5-lipoxygenase. Description: Inhibition of 5-lipoxygenase in A23187-stimulated human PMNL assessed as enzyme product formation preincubated 15 mins by RP-HPLC analysis in presence of exogenous arachidonic acid. Put shortly:
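Freshly isolated human PMNL (5 × 10⁶/ml PGC buffer: PBS pH 7.4, 1 mg/ml glucose, 1 mM CaCl₂) preincubated with compound 15 min at 37 °C. Stimulated with 2.5 µM A23187 plus exogenous AA for 10 min at 37 °C. Stopped with methanol, PGB₁ added as internal standard, lipoxygenase products analysed by HPLC. Mean of n = 3–5.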

Data set [3] addresses T2, Prostaglandin G/H synthase 1 (Ovis aries) (UniProt P05979).
T2 sequence (whole entry): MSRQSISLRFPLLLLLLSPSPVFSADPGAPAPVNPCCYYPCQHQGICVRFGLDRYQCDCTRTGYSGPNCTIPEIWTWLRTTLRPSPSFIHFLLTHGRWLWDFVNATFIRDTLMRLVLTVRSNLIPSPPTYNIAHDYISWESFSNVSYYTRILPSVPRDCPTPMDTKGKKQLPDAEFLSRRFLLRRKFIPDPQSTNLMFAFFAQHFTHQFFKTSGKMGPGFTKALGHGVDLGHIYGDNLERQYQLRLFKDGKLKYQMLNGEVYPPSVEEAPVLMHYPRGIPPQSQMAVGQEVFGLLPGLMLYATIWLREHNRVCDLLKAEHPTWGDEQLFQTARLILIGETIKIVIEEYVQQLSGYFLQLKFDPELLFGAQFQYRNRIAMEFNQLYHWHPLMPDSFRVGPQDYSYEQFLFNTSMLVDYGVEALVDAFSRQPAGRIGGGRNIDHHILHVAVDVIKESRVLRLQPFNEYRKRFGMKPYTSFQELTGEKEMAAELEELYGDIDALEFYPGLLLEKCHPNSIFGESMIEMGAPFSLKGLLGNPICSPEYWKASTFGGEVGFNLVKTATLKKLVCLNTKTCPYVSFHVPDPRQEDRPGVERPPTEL
Description: Inhibition of ovine COX1 assessed as residual activity at 10 uM after 5 mins. The method, boiled down: (§2)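 Ovine COX-1 (50 units) or human recombinant COX-2 (20 units) in 1 ml 100 mM Tris pH 8 with 5 mM glutathione, 5 µM haemoglobin and 100 µM EDTA. Preincubated with 10 µM compound 5 min at 4 °C, warmed 60 s at 37 °C. Started with AA (5 µM for COX-1, 2 µM for COX-2), run 5 min at 37 °C. 12-HHT extracted and analysed by HPLC. n = 3.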

For a further data set, the target named is T3, Prostaglandin E synthase (Homo sapiens, UniProt O14684).
T3 sequence (O14684 whole entry): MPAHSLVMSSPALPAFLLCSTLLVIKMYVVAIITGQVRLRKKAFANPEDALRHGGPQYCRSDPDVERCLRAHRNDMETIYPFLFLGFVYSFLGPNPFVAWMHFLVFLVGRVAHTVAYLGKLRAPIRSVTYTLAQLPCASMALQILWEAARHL
Nature of the data set: Inhibition of mPGES-1 in human IL-1beta-stimulated A549 cell microsomes assessed as reduction of PGE2 formation from PGH2 after 15 mins. Also on record: species or system Microsome. The method, boiled down: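 Microsomes from A549 cells stimulated 72 h with IL-1β (1 ng/ml), diluted to 50 µg/ml in 0.1 M potassium phosphate pH 7.4 with 2.5 mM glutathione. Preincubated with compound (1% DMSO final) 15 min at 4 °C. Reaction started with 20 µM PGH₂, run 1 min at 4 °C, stopped with FeCl₂/citric acid containing 11β-PGE₂; PGE₂ quantified. Mean of n = 3–5.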

The test system of the next data set is A549. Description: Cytotoxicity against human A549 cells assessed as cell viability at 10 uM after 16 hrs by MTT assay. The class given is cell-based. To be noted: a549, 5 h, in the assay text read “5 hrs” for “16 hrs”. The method, boiled down:
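A549 cells plated at 4 × 10⁴ cells per well, incubated 16 h at 37 °C, 5% CO₂, then exposed to 10 µM compound or DMSO (≤0.3% final) for 5 h. MTT added for 4 h, formazan solubilized with SDS in 20 mM HCl, absorbance at 595 nm read relative to vehicle-treated cells.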
On the technique in general: Tetrazolium dyes change colour on reduction, which living cells bring about.

For data set [4], the target named is T4, Prostaglandin G/H synthase 2 (Homo sapiens) (UniProt P35354).
T4 sequence (whole entry): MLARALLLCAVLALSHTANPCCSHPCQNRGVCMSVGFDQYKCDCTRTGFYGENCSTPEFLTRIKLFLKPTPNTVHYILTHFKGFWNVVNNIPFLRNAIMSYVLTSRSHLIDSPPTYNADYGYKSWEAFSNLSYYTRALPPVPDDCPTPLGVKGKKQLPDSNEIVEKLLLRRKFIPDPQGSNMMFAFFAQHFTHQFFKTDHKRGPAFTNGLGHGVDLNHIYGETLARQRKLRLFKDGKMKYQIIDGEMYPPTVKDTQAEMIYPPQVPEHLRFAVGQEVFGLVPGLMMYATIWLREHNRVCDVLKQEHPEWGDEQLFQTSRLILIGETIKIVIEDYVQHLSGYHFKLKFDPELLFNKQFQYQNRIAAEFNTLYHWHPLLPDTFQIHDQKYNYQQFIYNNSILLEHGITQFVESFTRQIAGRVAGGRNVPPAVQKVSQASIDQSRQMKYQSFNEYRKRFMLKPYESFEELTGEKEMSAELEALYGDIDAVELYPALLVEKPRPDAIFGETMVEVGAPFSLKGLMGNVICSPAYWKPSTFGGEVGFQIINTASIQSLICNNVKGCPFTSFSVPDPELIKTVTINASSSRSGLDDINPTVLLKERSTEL
Nature of the data set: Inhibition of human recombinant COX2 assessed as residual activity at 10 uM after 5 mins. Put shortly: as §2

For data set [5], the target named is T5, Polyunsaturated fatty acid 5-lipoxygenase (Homo sapiens) (UniProt P09917).
T5 sequence (whole entry): T1 sequence (P09917 whole entry)
Nature of the data set: Inhibition of human recombinant 5-lipoxygenase expressed in Escherichia coli BL21 assessed as enzyme product formation using arachidonic acid as substrate at 1 uM after 10 mins by RP-HPLC analysis. The method, boiled down:
as §1

The source made the active and inactive calls. No cut-off for these calls is given here.

Take `CCCCC(Sc1ccc(OCCCOc2ccc(Cl)c(C(F)(F)F)c2)cc1)C(=O)O` (stereo not drawn): the IC50 (as a rule, the concentration that gives 50% inhibition) in data set [1] was determined as 2000 nM; in data set [2] it was 1500 nM; on Prostaglandin E synthase it was 1700 nM. The results for the Activity (in data set [3]; in the data set on A549) were 71.3% and “Non-toxic”, respectively. Besides, the inhibition entry in data set [4] was “inactive”.

For `CCCCC(Sc1ccc(OCCCOc2cccc3c2CCCC3)cc1)C(=O)O` (stereo not drawn), the IC50 in data set [1] worked out at 4500 nM; in data set [2] it was 1400 nM; at Prostaglandin E synthase, 2200 nM. Besides, the inhibition result in data set [3] and in data set [4] was “inactive” each time. The Activity entry with A549 is reported as “Non-toxic”.

Turning to `CC(C)c1ccc2c(c1)c(SC(C)(C)C)c(CC(C)(C)C(=O)O)n2Cc1ccc(Cl)cc1`, in data set [5], the inhibition result was “inactive”.
